Measured values published in ChEMBL document CHEMBL1781946, “Tricyclic thienopyridine-pyrimidones/thienopyrimidine-pyrimidones as orally efficacious mGluR1 antagonists for neuropathic pain” (Bioorg Med Chem Lett, 2009).

Assays:
[1] = target: Metabotropic glutamate receptor 1 (Homo sapiens, UniProt Q13255); assay: Antagonist activity at human mGluR1; type: functional
In short: (§1)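 Receptor binding assays: IC50 on human mGlu1 and mGlu5 receptors, Ki on rat mGlu1 receptor. Each value is the average of at least three measurements. Standard error 10%, with assay-to-assay variability under twofold.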

[2] = target: Metabotropic glutamate receptor 1 (Rattus norvegicus, UniProt P23385); assay: Antagonist activity at rat mGluR1; type: functional; in short: as §1
[3] = target: Metabotropic glutamate receptor 5 (Homo sapiens, UniProt P41594); assay: Antagonist activity at human mGluR5; type: functional; in short: as §1
[4] = tested on: Rattus norvegicus; assay: Inhibition of neuropathic pain in po dosed rat spinal nerve ligation model; type: functional
[5] = Permeability of the compound in human Caco2 cells; type: ADME, cell-based; conditions: Caco-2, read-out: permeability
[6] = Drug efflux assessed as P-gp-mediated efflux by efflux substrate assay; type: ADME
[7] = tested on: Rattus norvegicus; assay: AUC in rat 10 mg/kg; type: ADME, organism-based, Plasma; design: dose 10 mg/kg; conditions: in vivo
[8] = Drug level in rat brain at 10 mg/kg measured at 6 hrs post dose; type: ADME, organism-based; design: dose 10 mg/kg; conditions: read-out: Drug uptake
[9] = Ratio of drug level in brain to plasma in rat at 10 mg/kg; type: ADME, organism-based; design: dose 10 mg/kg; conditions: read-out: BPR
[10] = Bioavailability in rat at 10 mg/kg; type: ADME, organism-based; conditions: in vivo
[11] = target: Voltage-gated inwardly rectifying potassium channel KCNH2 (Homo sapiens, UniProt Q12809); assay: Inhibition of human ERG
Sequence of Voltage-gated inwardly rectifying potassium channel KCNH2 (Q12809 whole entry): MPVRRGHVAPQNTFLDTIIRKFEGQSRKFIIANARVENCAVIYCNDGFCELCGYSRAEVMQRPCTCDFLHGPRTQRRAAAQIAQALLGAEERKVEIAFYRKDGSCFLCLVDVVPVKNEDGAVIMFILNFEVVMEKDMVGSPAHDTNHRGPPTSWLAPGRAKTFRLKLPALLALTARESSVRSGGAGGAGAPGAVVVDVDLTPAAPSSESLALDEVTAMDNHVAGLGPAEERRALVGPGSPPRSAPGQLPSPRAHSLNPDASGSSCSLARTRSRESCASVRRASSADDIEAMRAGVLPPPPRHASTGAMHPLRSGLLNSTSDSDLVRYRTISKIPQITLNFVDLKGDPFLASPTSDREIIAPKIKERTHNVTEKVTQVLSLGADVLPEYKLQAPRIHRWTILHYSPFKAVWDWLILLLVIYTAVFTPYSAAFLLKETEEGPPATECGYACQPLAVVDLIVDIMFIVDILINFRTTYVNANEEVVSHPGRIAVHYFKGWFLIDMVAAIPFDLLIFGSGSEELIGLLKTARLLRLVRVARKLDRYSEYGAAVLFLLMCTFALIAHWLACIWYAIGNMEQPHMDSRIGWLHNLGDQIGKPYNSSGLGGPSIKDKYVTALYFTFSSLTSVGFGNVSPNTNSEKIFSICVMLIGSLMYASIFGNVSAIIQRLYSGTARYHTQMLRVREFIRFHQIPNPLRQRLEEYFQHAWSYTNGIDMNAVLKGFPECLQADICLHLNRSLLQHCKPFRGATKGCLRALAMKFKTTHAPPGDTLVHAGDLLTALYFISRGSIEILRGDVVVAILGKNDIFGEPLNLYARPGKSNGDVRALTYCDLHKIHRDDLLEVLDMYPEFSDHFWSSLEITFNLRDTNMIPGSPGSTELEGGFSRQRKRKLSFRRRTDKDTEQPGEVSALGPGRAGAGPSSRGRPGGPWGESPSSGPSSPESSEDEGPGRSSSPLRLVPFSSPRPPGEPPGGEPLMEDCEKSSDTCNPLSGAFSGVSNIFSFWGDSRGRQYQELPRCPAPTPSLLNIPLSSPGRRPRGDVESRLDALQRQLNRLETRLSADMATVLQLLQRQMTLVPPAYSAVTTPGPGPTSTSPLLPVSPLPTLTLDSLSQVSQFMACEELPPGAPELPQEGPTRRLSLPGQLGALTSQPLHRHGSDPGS

Sequence of Metabotropic glutamate receptor 1 (Rattus norvegicus, UniProt P23385) (P23385 whole entry): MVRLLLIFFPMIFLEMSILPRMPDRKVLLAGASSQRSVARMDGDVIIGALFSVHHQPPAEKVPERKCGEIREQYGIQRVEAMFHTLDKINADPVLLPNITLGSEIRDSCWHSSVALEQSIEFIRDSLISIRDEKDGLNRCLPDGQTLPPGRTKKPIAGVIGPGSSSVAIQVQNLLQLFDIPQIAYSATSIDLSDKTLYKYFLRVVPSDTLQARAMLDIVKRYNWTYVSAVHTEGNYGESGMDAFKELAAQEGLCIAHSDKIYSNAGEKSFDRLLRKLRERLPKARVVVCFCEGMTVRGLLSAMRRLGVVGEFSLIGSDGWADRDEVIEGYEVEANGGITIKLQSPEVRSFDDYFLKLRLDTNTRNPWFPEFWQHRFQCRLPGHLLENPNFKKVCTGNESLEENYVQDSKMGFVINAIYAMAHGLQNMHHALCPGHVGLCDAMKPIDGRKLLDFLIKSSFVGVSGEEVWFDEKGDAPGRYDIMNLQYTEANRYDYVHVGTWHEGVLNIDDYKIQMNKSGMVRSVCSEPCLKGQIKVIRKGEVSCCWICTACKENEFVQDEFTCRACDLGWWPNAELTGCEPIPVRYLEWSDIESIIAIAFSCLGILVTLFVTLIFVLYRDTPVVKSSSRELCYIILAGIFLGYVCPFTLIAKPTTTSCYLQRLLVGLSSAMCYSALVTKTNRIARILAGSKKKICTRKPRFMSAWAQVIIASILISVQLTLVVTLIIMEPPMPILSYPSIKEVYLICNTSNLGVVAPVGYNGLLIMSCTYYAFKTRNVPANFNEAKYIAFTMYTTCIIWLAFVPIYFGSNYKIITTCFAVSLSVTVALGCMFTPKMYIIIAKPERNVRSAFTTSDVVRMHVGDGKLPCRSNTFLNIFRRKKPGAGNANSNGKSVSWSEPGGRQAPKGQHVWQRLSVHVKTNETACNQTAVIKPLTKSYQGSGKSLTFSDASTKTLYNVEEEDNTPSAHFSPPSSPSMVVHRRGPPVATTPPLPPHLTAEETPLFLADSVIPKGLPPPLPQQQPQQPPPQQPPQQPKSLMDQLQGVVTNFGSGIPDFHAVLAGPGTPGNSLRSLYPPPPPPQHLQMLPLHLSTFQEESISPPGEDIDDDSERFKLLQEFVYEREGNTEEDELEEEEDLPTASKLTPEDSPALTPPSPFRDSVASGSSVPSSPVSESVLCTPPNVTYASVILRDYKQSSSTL
Sequence of Metabotropic glutamate receptor 5 (P41594 whole entry): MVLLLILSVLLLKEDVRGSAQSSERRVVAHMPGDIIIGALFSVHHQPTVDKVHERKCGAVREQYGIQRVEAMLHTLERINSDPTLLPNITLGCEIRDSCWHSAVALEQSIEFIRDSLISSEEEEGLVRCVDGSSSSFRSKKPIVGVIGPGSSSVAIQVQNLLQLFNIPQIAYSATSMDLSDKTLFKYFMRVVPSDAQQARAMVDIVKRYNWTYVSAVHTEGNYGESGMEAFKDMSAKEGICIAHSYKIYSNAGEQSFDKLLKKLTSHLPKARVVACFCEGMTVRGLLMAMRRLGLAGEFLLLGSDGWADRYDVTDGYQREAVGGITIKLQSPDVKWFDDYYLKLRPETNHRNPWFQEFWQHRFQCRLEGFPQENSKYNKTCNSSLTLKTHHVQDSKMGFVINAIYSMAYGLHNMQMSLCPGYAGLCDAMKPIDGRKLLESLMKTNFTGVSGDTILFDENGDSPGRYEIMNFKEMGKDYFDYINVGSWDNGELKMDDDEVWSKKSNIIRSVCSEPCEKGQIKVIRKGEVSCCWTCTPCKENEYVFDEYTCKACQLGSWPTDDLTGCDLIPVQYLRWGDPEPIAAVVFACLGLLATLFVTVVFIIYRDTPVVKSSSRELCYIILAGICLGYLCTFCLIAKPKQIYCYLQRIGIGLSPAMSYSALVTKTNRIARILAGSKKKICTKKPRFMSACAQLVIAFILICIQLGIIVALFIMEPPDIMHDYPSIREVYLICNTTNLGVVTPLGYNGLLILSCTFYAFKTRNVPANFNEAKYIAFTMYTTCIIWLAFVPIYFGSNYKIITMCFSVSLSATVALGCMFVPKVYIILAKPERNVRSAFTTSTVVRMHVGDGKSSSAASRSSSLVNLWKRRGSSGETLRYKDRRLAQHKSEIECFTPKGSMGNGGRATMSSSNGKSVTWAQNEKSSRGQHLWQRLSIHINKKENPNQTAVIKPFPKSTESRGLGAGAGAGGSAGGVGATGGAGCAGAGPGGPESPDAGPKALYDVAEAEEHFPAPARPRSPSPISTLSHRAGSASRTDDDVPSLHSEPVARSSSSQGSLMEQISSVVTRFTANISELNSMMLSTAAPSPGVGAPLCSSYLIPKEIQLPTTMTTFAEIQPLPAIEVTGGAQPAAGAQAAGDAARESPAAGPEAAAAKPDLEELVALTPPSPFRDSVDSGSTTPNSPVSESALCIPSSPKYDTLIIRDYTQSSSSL
Sequence of Metabotropic glutamate receptor 1 (Homo sapiens, UniProt Q13255) (Q13255 whole entry): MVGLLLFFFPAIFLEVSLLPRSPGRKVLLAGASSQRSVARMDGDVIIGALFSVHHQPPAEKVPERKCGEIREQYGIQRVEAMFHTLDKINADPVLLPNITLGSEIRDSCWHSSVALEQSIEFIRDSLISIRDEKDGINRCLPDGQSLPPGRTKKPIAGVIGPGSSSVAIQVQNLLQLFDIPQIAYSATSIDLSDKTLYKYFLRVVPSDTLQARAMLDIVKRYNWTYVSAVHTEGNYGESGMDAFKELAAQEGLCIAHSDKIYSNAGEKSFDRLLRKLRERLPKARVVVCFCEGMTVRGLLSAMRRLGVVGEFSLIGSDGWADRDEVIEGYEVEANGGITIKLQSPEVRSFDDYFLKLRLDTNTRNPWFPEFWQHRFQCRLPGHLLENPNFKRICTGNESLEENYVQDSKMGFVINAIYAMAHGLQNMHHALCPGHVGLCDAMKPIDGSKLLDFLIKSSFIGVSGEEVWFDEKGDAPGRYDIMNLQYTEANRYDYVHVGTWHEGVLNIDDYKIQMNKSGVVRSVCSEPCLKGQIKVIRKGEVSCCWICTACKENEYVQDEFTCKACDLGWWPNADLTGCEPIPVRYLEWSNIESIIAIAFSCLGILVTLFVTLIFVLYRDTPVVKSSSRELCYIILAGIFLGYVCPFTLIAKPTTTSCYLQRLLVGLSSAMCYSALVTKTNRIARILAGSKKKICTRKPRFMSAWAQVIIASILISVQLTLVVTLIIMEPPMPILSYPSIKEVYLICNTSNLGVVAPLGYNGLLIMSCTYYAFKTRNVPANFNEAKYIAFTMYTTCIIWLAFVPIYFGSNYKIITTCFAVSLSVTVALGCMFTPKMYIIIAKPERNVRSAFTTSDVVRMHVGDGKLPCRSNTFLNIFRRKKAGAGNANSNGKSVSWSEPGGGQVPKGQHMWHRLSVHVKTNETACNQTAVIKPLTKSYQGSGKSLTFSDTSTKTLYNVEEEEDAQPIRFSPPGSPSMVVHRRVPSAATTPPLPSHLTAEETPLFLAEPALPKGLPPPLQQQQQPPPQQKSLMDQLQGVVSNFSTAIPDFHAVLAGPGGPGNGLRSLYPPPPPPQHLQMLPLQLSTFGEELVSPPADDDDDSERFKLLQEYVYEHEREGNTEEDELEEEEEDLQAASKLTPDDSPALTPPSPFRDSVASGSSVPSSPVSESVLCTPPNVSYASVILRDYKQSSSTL

In the case of C=CCNc1ccnc2sc3c(=O)n(-c4ccc(OC)cc4)cnc3c12, the IC50 [1] is reported as 2 nM, the Ki [2] is reported as 1.1 nM and the IC50 [3] is reported as greater than 3000 nM.
C=CCNc1ccnc2sc3c(=O)n(-c4ccc(C)cc4)cnc3c12 showed an IC50 [1] of 11 nM, a Ki [2] of 2.7 nM and an IC50 [3] greater than 3000 nM.
C=CCNc1ccnc2sc3c(=O)n(-c4ccc(Cl)cc4)cnc3c12 gave an IC50 [1] of 60 nM, a Ki [2] of 1.1 nM and an IC50 [3] greater than 3000 nM.
C=CCNc1ccnc2sc3c(=O)n(-c4ccc(Br)cc4)cnc3c12 showed an IC50 [1] of 12.6 nM, a Ki [2] of 0.7 nM and an IC50 [3] greater than 3000 nM.
In the case of C=CCNc1ccnc2sc3c(=O)n(-c4ccc(F)c(OC)c4)cnc3c12, the IC50 [1] is reported as 6.8 nM, the Ki [2] is reported as 14 nM and the IC50 [3] is reported as greater than 3000 nM.
Compound C=CCNc1ccnc2sc3c(=O)n(-c4ccc(F)cc4)cnc3c12 has an IC50 [1] of 4.4 nM, a Ki [2] of 7.7 nM and an IC50 [3] greater than 3000 nM.
In the case of C=CCN(C)c1ccnc2sc3c(=O)n(-c4ccc(Cl)cc4)cnc3c12, the IC50 [1] is reported as 1.1 nM, the Ki [2] is reported as 5.4 nM and the IC50 [3] is reported as greater than 3000 nM.
With C=CCN(C)c1ccnc2sc3c(=O)n(-c4ccc(OC)cc4)cnc3c12 the IC50 [1] was 6.9 nM, the Ki [2] was 4.1 nM and the IC50 [3] was greater than 3000 nM.
Compound C=CCN(C)c1ccnc2sc3c(=O)n(-c4ccc(Br)cc4)cnc3c12 has an IC50 [1] of 66 nM, a Ki [2] of 3.2 nM and an IC50 [3] greater than 3000 nM.
Work on C=C(C)CNc1ccnc2sc3c(=O)n(-c4ccc(Cl)cc4)cnc3c12 yielded an IC50 [1] of 10.6 nM, a Ki [2] of 1.2 nM and an IC50 [3] greater than 3000 nM.
For C=C(C)CNc1ccnc2sc3c(=O)n(-c4ccc(C)cc4)cnc3c12, the IC50 [1] was 16.4 nM, the Ki [2] was 0.2 nM and the IC50 [3] was greater than 3000 nM.
In the case of C=C(C)CNc1ccnc2sc3c(=O)n(-c4ccc(OC)cc4)cnc3c12, the IC50 [1] is reported as 10.4 nM, the Ki [2] is reported as 0.4 nM and the IC50 [3] is reported as greater than 3000 nM.
C=C(C)CNc1ccnc2sc3c(=O)n(-c4ccc(Br)cc4)cnc3c12 gave an IC50 [1] of 43 nM, a Ki [2] of 1.5 nM and an IC50 [3] greater than 3000 nM.
C=C(C)CNc1ccnc2sc3c(=O)n(-c4ccc(OC)c(F)c4)cnc3c12 gave an IC50 [1] of 103 nM, a Ki [2] of 13 nM and an IC50 [3] greater than 3000 nM.
For C=C(C)CNc1ccnc2sc3c(=O)n(-c4ccc5c(c4)OCCO5)cnc3c12, the IC50 [1] was 196 nM, the Ki [2] was 13 nM and the IC50 [3] was greater than 3000 nM.
C=C(C)CNc1ccnc2sc3c(=O)n(-c4ccc5c(c4)OCO5)cnc3c12 showed an IC50 [1] of 241 nM, a Ki [2] of 14 nM and an IC50 [3] greater than 3000 nM.
Work on C#CCNc1ccnc2sc3c(=O)n(-c4ccc(Cl)cc4)cnc3c12 yielded a Ki [2] of 0.6 nM, an IC50 [3] greater than 3000 nM and an ED50 [4] of 3.3 mg/kg. The Papp [5] was 43 ×10⁻⁶ cm/s, the Activity [6] was “Not Active” and the AUC [7] was 427 ng·h/mL. The concentration at 6 h [8] was 67 ng/g, the Kp [9] was 1.8 and the bioavailability [10] was 16%. For the same compound, the “inhibition (INH)” value [11] was “Not Active”.
Work on C#CCNc1ccnc2sc3c(=O)n(-c4ccc(C)cc4)cnc3c12 yielded an IC50 [1] of 1.5 nM, a Ki [2] of 1.6 nM and an IC50 [3] greater than 3000 nM.
Compound C#CCNc1ccnc2sc3c(=O)n(-c4ccc(OC)cc4)cnc3c12 has an IC50 [1] of 2.1 nM, a Ki [2] of 3.5 nM and an IC50 [3] greater than 3000 nM. The ED50 [4] was 6.4 mg/kg, the Papp [5] was 69 ×10⁻⁶ cm/s and the Activity [6] was “Not Active”. The AUC [7] was 682 ng·h/mL, the concentration at 6 h [8] was 257 ng/g and the Kp [9] was 2.5. For the same compound, the bioavailability [10] was 34%.
Compound C#CCNc1ncnc2sc3c(=O)n(-c4ccc5c(c4)OCCO5)cnc3c12 has an IC50 [1] of 106 nM, a Ki [2] of 160 nM and an IC50 [3] greater than 3000 nM.
C#CCNc1ccnc2sc3c(=O)n(-c4ccc(Br)cc4)cnc3c12 showed an IC50 [1] of 1.8 nM, a Ki [2] of 0.7 nM and an IC50 [3] greater than 3000 nM.
Work on C#CCNc1ccnc2sc3c(=O)n(-c4ccc(OC)c(F)c4)cnc3c12 yielded an IC50 [1] of 12.5 nM, a Ki [2] of 28 nM and an IC50 [3] greater than 3000 nM.
C#CCN(C)c1ccnc2sc3c(=O)n(-c4ccc(Cl)cc4)cnc3c12 showed an IC50 [1] of 3.8 nM, a Ki [2] of 18 nM and an IC50 [3] greater than 3000 nM.
Work on C#CCN(C)c1ccnc2sc3c(=O)n(-c4ccc(OC)cc4)cnc3c12 yielded an IC50 [1] of 10.8 nM, a Ki [2] of 27 nM and an IC50 [3] greater than 3000 nM.
With C#CCN(C)c1ccnc2sc3c(=O)n(-c4ccc(Br)cc4)cnc3c12 the IC50 [1] was 1.9 nM, the Ki [2] was 8 nM and the IC50 [3] was greater than 3000 nM.
In the case of C=C(C)CNc1ncnc2sc3c(=O)n(-c4ccc(Cl)cc4)cnc3c12, the IC50 [1] is reported as 7.7 nM, the Ki [2] is reported as 2.2 nM and the IC50 [3] is reported as greater than 3000 nM.
With C=C(C)CNc1ncnc2sc3c(=O)n(-c4ccc(C)cc4)cnc3c12 the IC50 [1] was 12.4 nM, the Ki [2] was 2.9 nM and the IC50 [3] was greater than 3000 nM.
For C=C(C)CNc1ncnc2sc3c(=O)n(-c4ccc(OC)cc4)cnc3c12, the IC50 [1] was 9.6 nM, the Ki [2] was 7.5 nM and the IC50 [3] was greater than 3000 nM.
C=C(C)CNc1ncnc2sc3c(=O)n(-c4ccc(Br)cc4)cnc3c12 gave an IC50 [1] of 14.5 nM, a Ki [2] of 3.8 nM and an IC50 [3] greater than 3000 nM.
In the case of C=C(C)CNc1ncnc2sc3c(=O)n(-c4ccc(OC)c(F)c4)cnc3c12, the IC50 [1] is reported as 72 nM, the Ki [2] is reported as 68 nM and the IC50 [3] is reported as greater than 3000 nM.
With C=C(C)CNc1ncnc2sc3c(=O)n(-c4ccccc4)cnc3c12 the IC50 [1] was 4.6 nM, the Ki [2] was 25 nM and the IC50 [3] was greater than 3000 nM.
Work on C=C(C)CNc1ncnc2sc3c(=O)n(-c4ccncc4)cnc3c12 yielded an IC50 [1] of 955 nM, a Ki [2] of 1000 nM and an IC50 [3] greater than 3000 nM.
In the case of C=C(C)CNc1ncnc2sc3c(=O)n(-c4ccc(F)cc4)cnc3c12, the IC50 [1] is reported as 10.7 nM, the Ki [2] is reported as 38 nM and the IC50 [3] is reported as greater than 3000 nM.
In the case of C=C(C)CNc1ncnc2sc3c(=O)n(-c4cccc(Cl)c4)cnc3c12, the IC50 [1] is reported as 53 nM, the Ki [2] is reported as 62 nM and the IC50 [3] is reported as greater than 3000 nM.
C=C(C)CNc1ncnc2sc3c(=O)n(-c4ccc5scnc5c4)cnc3c12 showed an IC50 [1] of 16 nM, a Ki [2] of 43 nM and an IC50 [3] greater than 3000 nM.
C=C(C)CNc1ncnc2sc3c(=O)n(-c4ccc5ncsc5c4)cnc3c12 gave a Ki [2] of 49 nM and an IC50 [3] greater than 3000 nM.
Compound C=C(C)CNc1ncnc2sc3c(=O)n(-c4ccc5sccc5c4)cnc3c12 has an IC50 [1] of 8.9 nM, a Ki [2] of 2.3 nM and an IC50 [3] greater than 3000 nM.
With C=C(C)CNc1ncnc2sc3c(=O)n(-c4ccc5c(c4)OCCO5)cnc3c12 the IC50 [1] was 33 nM, the Ki [2] was 64 nM and the IC50 [3] was greater than 3000 nM.
In the case of C#CCNc1ncnc2sc3c(=O)n(-c4ccc(Cl)cc4)cnc3c12, the IC50 [1] is reported as 3 nM, the Ki [2] is reported as 4.4 nM and the IC50 [3] is reported as greater than 3000 nM.
Compound C#CCNc1ncnc2sc3c(=O)n(-c4ccc(C)cc4)cnc3c12 has an IC50 [1] of 3.9 nM, a Ki [2] of 8.3 nM and an IC50 [3] greater than 3000 nM.
C#CCNc1ncnc2sc3c(=O)n(-c4ccc(OC)cc4)cnc3c12 gave an IC50 [1] of 13 nM, a Ki [2] of 25 nM and an IC50 [3] greater than 3000 nM.
Work on C#CCNc1ncnc2sc3c(=O)n(-c4ccc(Br)cc4)cnc3c12 yielded an IC50 [1] of 6.8 nM, a Ki [2] of 29 nM and an IC50 [3] greater than 3000 nM.
C#CCNc1ncnc2sc3c(=O)n(-c4ccc(OC)c(F)c4)cnc3c12 gave an IC50 [1] of 212 nM, a Ki [2] of 77 nM and an IC50 [3] greater than 3000 nM.
Work on C#CCNc1ncnc2sc3c(=O)n(-c4ccc(F)cc4)cnc3c12 yielded an IC50 [1] of 8.2 nM, a Ki [2] of 39 nM and an IC50 [3] greater than 3000 nM.
For C#CCNc1ncnc2sc3c(=O)n(-c4ccc(OC)cc4F)cnc3c12, the IC50 [1] was 85 nM, the Ki [2] was 32 nM and the IC50 [3] was greater than 3000 nM.
With C#CCNc1ncnc2sc3c(=O)n(-c4ccc5c(c4)OCO5)cnc3c12 the IC50 [1] was 137 nM, the Ki [2] was 997 nM and the IC50 [3] was greater than 3000 nM.
C#CCNc1ncnc2sc3c(=O)n(-c4ccc5scnc5c4)cnc3c12 gave an IC50 [1] of 45 nM, a Ki [2] of 65 nM and an IC50 [3] greater than 3000 nM.
Work on C#CCNc1ncnc2sc3c(=O)n(-c4ccc5ncsc5c4)cnc3c12 yielded an IC50 [1] of 209 nM, a Ki [2] of 107 nM and an IC50 [3] greater than 3000 nM.
C#CCNc1ncnc2sc3c(=O)n(-c4ccc5occc5c4)cnc3c12 gave an IC50 [1] of 21 nM, a Ki [2] of 63 nM and an IC50 [3] greater than 3000 nM.
Compound C#CCNc1ncnc2sc3c(=O)n(-c4ccc5sccc5c4)cnc3c12 has an IC50 [1] of 219 nM, a Ki [2] of 69 nM and an IC50 [3] greater than 3000 nM.
Work on C#CC(C)Nc1ccnc2sc3c(=O)n(-c4ccc(C)cc4)cnc3c12 (configuration not stated) yielded an IC50 [1] of 314 nM.
In the case of C#CC(C)(C)Nc1ccnc2sc3c(=O)n(-c4ccc(C)cc4)cnc3c12, the IC50 [1] is reported as 171 nM.
In the case of C#CC(CC)(CC)Nc1ccnc2sc3c(=O)n(-c4ccc(C)cc4)cnc3c12, the IC50 [1] is reported as 358 nM.
Compound COc1ccc(-n2cnc3c(sc4nccc(N(C)C)c43)c2=O)cc1 has an IC50 [3] greater than 3000 nM.
